Activity calls are given as the source filed them. The rule behind the calls is not given here.
Columns and labels:
[1] = biological target: Cyclin-dependent kinase 5/CDK5 activator 1 (Homo sapiens, UniProt Q00535); assay: Inhibition of CDK5/p25; format: protein-complex assay
Method in brief: (§1)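 Ki values were calculated from measured IC50 values of kinase inhibition.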

[2] = biological target: Glycogen synthase kinase-3 beta (Homo sapiens, UniProt P49841); assay: Inhibition of GSK3beta; method in brief: as §1
Sequence of Glycogen synthase kinase-3 beta (P49841 whole entry): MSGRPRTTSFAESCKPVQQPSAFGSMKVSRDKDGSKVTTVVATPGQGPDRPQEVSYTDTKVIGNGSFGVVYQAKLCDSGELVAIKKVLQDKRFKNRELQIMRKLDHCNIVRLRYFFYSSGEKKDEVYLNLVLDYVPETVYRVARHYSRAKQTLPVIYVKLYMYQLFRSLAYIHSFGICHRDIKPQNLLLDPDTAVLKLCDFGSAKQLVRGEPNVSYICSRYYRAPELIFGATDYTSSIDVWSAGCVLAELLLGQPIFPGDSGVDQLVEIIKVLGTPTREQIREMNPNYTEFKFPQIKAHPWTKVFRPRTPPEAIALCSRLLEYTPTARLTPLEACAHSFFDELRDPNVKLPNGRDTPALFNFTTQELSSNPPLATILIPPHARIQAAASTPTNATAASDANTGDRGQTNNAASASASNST

[3] = biological target: Cyclin-dependent kinase 1/cyclin B1 (Homo sapiens, UniProt P06493); assay: Inhibition of CDK1/Cyclin B; format: protein-complex assay; method in brief: as §1
Sequence of Cyclin-dependent kinase 1/cyclin B1 (P06493 whole entry): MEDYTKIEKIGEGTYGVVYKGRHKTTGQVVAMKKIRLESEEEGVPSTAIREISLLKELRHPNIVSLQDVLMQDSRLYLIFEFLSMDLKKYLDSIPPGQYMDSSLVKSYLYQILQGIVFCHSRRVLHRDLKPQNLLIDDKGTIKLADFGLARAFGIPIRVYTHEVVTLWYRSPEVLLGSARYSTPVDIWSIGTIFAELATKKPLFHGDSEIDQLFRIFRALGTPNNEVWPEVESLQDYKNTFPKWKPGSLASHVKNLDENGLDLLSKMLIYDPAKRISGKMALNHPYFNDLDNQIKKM
Sequence of Cyclin-dependent kinase 1/cyclin B1 (P14635 whole entry, further chain): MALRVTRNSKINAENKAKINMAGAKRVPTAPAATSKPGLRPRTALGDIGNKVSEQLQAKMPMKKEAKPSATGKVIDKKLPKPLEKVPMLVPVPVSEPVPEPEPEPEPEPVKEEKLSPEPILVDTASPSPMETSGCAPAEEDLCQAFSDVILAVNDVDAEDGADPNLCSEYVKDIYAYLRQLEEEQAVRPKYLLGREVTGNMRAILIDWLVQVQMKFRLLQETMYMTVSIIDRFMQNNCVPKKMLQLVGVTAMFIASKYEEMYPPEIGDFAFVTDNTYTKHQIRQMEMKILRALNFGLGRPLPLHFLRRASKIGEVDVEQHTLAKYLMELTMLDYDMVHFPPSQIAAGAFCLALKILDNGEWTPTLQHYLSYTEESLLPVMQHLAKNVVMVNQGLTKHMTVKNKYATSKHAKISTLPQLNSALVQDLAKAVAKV

[4] = Inhibition of CDK4/Cyclin D; method in brief: as §1
[5] = biological target: Cyclin-dependent kinase 2/cyclin E (Homo sapiens, UniProt P24941); assay: Inhibition of CDK2/Cyclin E; format: protein-complex assay; method in brief: as §1
[6] = biological target: Vascular endothelial growth factor receptor 2 (Homo sapiens, UniProt P35968); assay: Inhibition of VEGFR2
[7] = biological target: Protein kinase C gamma type (Homo sapiens, UniProt P05129); assay: Inhibition of PKCgamma
[8] = biological target: Receptor tyrosine-protein kinase erbB-2 (Homo sapiens, UniProt P04626); assay: Inhibition of ERBB2
[9] = biological target: Glycogen synthase kinase-3 beta (Mus musculus) (UniProt Q9WV60); assay: Inhibition of GSK3beta-mediated Tau S202/T205 phosphorylation in mouse N2A cells at 2.6 to 24 uM after 16 hrs by immunoblot analysis; format: cell-based
Sequence of Glycogen synthase kinase-3 beta (Mus musculus) (Q9WV60 whole entry, looked up): as the sequence (P49841 whole entry) above, with T390P, T392A, A400T, T402A counted along it
Method in brief: (§2)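 Mouse N2A cells stably transfected with a 3-repeat tau construct were grown 24 h in DMEM/HAMs F-12 (pH 7.4), 5% FBS, 2 mM L-glutamine and gentamicin (37 °C, 5% CO2). They were then exposed 16 h to inhibitor diluted from a 25 mM DMSO stock (final DMSO ≤0.4%, also in controls). Lysate proteins were run on 8% SDS–PAGE, blotted to PVDF, and probed for phospho-Ser202/Thr205 tau.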

CDK6/cyclin D1 = CDK6/cyclin D1 (Homo sapiens, UniProt Q00534); assay: Inhibition of CDK6/Cyclin D1; format: protein-complex assay
[10] = biological target: Cdk5-Cdk5r1 complex (Mus musculus) (UniProt P49615+P61809); assay: Inhibition of CDK5/p25-mediated Tau S202/T205 phosphorylation in mouse N2A cells at 2.6 to 24 uM after 16 hrs by immunoblot analysis; format: cell-based; method in brief: as §2
Sequence of Cdk5-Cdk5r1 complex (Mus musculus) (P49615 whole entry, looked up): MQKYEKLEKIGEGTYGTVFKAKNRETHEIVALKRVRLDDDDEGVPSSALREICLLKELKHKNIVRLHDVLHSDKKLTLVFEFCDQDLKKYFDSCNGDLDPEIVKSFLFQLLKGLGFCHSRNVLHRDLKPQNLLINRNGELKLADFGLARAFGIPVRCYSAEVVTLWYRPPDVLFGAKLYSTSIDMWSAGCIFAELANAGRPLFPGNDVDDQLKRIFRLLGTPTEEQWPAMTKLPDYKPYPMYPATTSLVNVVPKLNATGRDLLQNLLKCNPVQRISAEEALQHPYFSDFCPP
Sequence of Cdk5-Cdk5r1 complex (Mus musculus) (P61809 whole entry, looked up): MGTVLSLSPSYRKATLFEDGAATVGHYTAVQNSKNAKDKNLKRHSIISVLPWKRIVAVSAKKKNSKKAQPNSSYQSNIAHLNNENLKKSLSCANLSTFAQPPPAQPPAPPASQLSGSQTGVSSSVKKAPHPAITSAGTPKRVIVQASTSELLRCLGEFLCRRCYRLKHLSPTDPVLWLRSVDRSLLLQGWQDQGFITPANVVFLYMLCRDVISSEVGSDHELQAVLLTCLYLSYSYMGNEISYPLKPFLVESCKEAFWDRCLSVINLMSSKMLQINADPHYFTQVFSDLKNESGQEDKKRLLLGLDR

[11] = biological target: Protein kinase C alpha type (Homo sapiens, UniProt P17252); assay: Inhibition of PKCalpha
Angiopoietin-1 receptor = Angiopoietin-1 receptor (Homo sapiens, UniProt Q02763); assay: Inhibition of TIE2
N2a [12] = assay: Cytotoxicity against mouse N2A cells up to 90 uM by MTT assay; format: cell-based
Method in brief: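 N2A cells were treated at up to 90 µM. MTT was added in triplicate to a final 1 mg/mL for 2 h. Medium was removed, formazan taken up in DMSO plus glycine buffer (0.1 M glycine, pH 10.5, 0.1 M NaCl), and absorbance read at 550 nm. Cells lysed with 1% Triton X-100 set 100% death; untreated cells served as reference.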

[13] = biological target: Casein kinase I isoform alpha (Homo sapiens, UniProt P48729); assay: Inhibition of Ck1alpha1
Sequence of Casein kinase I isoform alpha (P48729 whole entry, canonical isoform): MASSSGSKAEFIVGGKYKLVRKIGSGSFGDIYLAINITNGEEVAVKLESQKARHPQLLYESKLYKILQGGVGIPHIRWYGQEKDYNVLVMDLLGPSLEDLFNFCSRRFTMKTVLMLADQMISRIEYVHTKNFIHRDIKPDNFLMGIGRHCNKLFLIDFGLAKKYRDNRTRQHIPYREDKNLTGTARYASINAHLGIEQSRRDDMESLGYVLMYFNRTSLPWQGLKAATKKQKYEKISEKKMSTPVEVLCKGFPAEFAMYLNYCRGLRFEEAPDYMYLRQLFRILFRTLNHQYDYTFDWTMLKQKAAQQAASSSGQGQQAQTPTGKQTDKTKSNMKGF

N2a [14] = assay: Cytotoxicity against mouse N2A cells up to 90 uM by LDH assay; format: cell-based
Method in brief: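 Membrane integrity in N2A cells was read as extracellular lactate dehydrogenase activity, at compound concentrations up to 90 µM. Absorbance was read at 492 nm 20 min after adding the reagent mixture and compared with compound-free cells.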

[15] = biological target: T1, Protein kinase C iota type (Homo sapiens, UniProt P41743); assay: Inhibition of PKCiota
T1 sequence (P41743 whole entry): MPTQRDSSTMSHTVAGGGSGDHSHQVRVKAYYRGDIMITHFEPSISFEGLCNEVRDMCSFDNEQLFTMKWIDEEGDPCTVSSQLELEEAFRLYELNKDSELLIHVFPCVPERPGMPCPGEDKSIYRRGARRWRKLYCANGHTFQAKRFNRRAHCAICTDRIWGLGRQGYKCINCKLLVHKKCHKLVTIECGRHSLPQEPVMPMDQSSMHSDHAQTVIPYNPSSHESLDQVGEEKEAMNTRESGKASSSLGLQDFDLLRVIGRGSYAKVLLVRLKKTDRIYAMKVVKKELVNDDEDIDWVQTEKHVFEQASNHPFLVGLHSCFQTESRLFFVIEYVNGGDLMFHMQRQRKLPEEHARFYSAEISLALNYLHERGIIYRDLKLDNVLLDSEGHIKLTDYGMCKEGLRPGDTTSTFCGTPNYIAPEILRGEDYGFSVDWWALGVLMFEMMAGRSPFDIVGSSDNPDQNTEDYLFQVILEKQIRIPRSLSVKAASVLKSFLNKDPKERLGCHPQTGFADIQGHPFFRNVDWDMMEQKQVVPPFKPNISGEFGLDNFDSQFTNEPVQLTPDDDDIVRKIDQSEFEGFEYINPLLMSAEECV

[16] = biological target: T2, Protein kinase C epsilon type (Homo sapiens, UniProt Q02156); assay: Inhibition of PKCepsilon
T2 sequence (Q02156 whole entry): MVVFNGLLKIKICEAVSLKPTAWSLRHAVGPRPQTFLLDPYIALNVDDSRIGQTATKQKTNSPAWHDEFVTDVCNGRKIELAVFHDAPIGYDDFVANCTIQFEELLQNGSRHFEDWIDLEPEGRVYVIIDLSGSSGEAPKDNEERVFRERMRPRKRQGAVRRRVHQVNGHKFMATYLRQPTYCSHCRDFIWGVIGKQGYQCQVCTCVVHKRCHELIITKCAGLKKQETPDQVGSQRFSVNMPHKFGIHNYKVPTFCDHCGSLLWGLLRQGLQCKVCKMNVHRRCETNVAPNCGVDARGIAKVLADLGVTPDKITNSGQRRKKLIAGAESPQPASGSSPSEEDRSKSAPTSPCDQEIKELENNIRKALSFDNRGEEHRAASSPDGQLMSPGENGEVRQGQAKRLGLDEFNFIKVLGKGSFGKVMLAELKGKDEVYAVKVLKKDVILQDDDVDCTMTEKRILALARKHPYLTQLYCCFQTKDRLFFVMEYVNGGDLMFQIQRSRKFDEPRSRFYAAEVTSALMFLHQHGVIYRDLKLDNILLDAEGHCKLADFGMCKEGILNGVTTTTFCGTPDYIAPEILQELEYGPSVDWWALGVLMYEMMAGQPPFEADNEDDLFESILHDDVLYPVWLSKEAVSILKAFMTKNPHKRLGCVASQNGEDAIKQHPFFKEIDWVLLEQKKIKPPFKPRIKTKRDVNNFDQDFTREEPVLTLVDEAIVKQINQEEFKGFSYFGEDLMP

Wee1-like protein kinase = Wee1-like protein kinase (Homo sapiens, UniProt P30291); assay: Inhibition of WEE1
Sequence of Wee1-like protein kinase (P30291 whole entry): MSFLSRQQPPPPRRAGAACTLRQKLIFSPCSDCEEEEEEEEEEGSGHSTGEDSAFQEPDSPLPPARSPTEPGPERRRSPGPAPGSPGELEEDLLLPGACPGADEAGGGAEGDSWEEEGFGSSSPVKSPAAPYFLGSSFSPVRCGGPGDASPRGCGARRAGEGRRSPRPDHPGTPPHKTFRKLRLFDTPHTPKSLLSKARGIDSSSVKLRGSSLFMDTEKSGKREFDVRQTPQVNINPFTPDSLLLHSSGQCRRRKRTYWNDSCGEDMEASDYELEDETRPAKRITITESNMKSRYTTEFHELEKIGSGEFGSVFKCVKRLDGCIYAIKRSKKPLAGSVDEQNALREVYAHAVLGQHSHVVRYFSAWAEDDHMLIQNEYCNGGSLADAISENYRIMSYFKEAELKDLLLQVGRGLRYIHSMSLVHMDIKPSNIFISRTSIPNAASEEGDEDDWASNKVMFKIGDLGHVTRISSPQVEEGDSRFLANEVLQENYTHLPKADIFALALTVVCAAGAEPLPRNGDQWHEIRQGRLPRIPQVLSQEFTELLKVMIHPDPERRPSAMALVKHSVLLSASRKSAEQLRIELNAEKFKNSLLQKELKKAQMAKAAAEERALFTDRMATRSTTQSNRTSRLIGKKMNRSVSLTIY

Sequence of Cyclin-dependent kinase 5/CDK5 activator 1 (Q00535 whole entry): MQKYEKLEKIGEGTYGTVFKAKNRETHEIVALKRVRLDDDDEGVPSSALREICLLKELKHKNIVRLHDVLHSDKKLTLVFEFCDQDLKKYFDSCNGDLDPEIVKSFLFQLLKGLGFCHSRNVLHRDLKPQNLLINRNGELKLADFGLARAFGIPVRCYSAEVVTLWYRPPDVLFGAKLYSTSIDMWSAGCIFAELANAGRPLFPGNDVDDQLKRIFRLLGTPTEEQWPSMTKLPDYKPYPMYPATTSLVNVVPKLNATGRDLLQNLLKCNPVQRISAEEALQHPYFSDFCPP
Sequence of Cyclin-dependent kinase 5/CDK5 activator 1 (Q15078 whole entry, further chain): as the sequence (P61809 whole entry, looked up) above, with A68V, S76N, A79T, V121G, I133V counted along it

Structure (SMILES) | Ki [1] [µM] | Ki [2] [µM] | Ki [3] [µM] | Ki [4] [µM] | Ki [5] [µM] | also measured
Oc1cc2c(oc3ncc(OCc4ccccc4)c(-c4ccccc4)c32)c2ccccc12 | 2.1 | 1.6 | 0.09 |  |  | 
Oc1cnc2oc3c4ccccc4c(O)cc3c2c1-c1ccccc1 | 0.07 | 0.01 | 0.7 |  |  | 
COc1ccc2oc3ncc(OC)c(-c4ccccc4)c3c2c1 | > 1000 | > 1000 | > 1000 | > 1000 | > 1000 | 
Oc1ccc2oc3ncc(OCc4ccccc4)c(-c4ccccc4)c3c2c1 | > 1000 | 5.8 | 2.3 | 36.6 | 6.4 | 
COc1ccc2oc3ncc(OCc4ccccc4)c(-c4ccccc4)c3c2c1 | 26.1 | 0.02 | > 1000 | > 1000 | > 1000 | 
COc1cnc2oc3ccc(O)cc3c2c1-c1ccccc1 | > 1000 | 14.8 | 5.3 | 93.6 | 24 | 
Oc1ccc2oc3ncc(O)c(-c4ccccc4)c3c2c1 | 0.11 | 0.02 | 0.01 | 18.5 | 0.6 | Ki [6]: > 1000 µM; Ki [7]: > 1000 µM; Ki [8]: > 1000 µM; inhibition [9]: Active; Ki (CDK6/cyclin D1): 773 µM; inhibition [10]: Active; Ki [11]: > 1000 µM; Ki (Angiopoietin-1 receptor): > 1000 µM; Activity (N2a [12]): Non-toxic; Ki [13]: > 1000 µM; Activity (N2a [14]): Non-toxic; Ki [15]: > 1000 µM; Ki [16]: > 1000 µM; Ki (Wee1-like protein kinase): > 1000 µM
Cc1cc2oc3ncc(OCc4ccccc4)c(-c4ccccc4)c3c2cc1O | 25.3 | 5.8 | 1.3 |  |  | 
COc1ccc2oc3ncc(O)c(-c4ccccc4)c3c2c1 | > 1000 | > 1000 | > 1000 | 144 | > 1000 | 
